# Measurements from ChEMBL document CHEMBL1152796, “Azole antimicrobial pharmacophore-based tetrazoles: synthesis and biological evaluation as potential antimicrobial and anticonvulsant agents” (Bioorg Med Chem, 2009).
# Calls of active or inactive are those of the source. No cut-off for these calls is given here.
# System: Staphylococcus aureus
# Experiment: Antibacterial activity against Staphylococcus aureus ATCC 6538 after 24 to 48 hrs by twofold serial dilution method
# Assay type: functional
# Settings: not given
# Procedure, shortened: (§1)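 Broth microdilution in Müller–Hinton broth. DMSO stocks at 800 were diluted twofold from 400 down to 6.25. Wells received 10^6 CFU/mL bacterial suspension and were incubated at 36 °C for 24–48 h, with controls. MIC was read per well. Duplicate assays; run only for compounds giving inhibition zones ≥14 mm.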
row,SMILES,MIC [µg/mL]
1,CC1(C)S[C@@H]2[C@H](NC(=O)[C@H](N)c3ccccc3)C(=O)N2[C@H]1C(=O)O.O.O.O [AMPICILLIN TRIHYDRATE],6.25
2,O=C(COC(Cn1nnc(-c2ccccc2)n1)c1ccc(Cl)cc1)N/N=C/c1ccc(Cl)cc1 (configuration not stated),50
3,O=C(O)COC(Cn1nnc(-c2ccccc2)n1)c1ccc(Cl)cc1 (configuration not stated),100

# System: Bacillus subtilis
# Experiment: Antibacterial activity against Bacillus subtilis NRRL B-14819 after 24 to 48 hrs by twofold serial dilution method
# Assay type: functional
# Settings: not given
# Procedure, shortened: as §1
row,SMILES,MIC [µg/mL]
1,CC1(C)S[C@@H]2[C@H](NC(=O)[C@H](N)c3ccccc3)C(=O)N2[C@H]1C(=O)O.O.O.O [AMPICILLIN TRIHYDRATE],12.5
2,O=C(COC(Cn1nnc(-c2ccccc2)n1)c1ccc(Cl)cc1)N/N=C/c1ccc(Cl)cc1 (configuration not stated),50
3,O=C(O)COC(Cn1nnc(-c2ccccc2)n1)c1ccc(Cl)cc1 (configuration not stated),100

# System: Micrococcus luteus
# Experiment: Antibacterial activity against Micrococcus luteus ATCC 21881 after 24 to 48 hrs by twofold serial dilution method
# Assay type: functional
# Settings: not given
# Procedure, shortened: as §1
row,SMILES,MIC [µg/mL]
1,CC1(C)S[C@@H]2[C@H](NC(=O)[C@H](N)c3ccccc3)C(=O)N2[C@H]1C(=O)O.O.O.O [AMPICILLIN TRIHYDRATE],12.5
2,O=C(COC(Cn1nnc(-c2ccccc2)n1)c1ccc(Cl)cc1)N/N=C/c1ccc(Cl)cc1 (configuration not stated),100
3,O=C(O)COC(Cn1nnc(-c2ccccc2)n1)c1ccc(Cl)cc1 (configuration not stated),≥ 200

# System: Escherichia coli
# Experiment: Antibacterial activity against Escherichia coli ATCC 25922 after 24 to 48 hrs by twofold serial dilution method
# Assay type: functional
# Settings: not given
# Procedure, shortened: as §1
row,SMILES,MIC [µg/mL]
1,CC1(C)S[C@@H]2[C@H](NC(=O)[C@H](N)c3ccccc3)C(=O)N2[C@H]1C(=O)O.O.O.O [AMPICILLIN TRIHYDRATE],6.25
2,O=C(COC(Cn1nnc(-c2ccccc2)n1)c1ccc(Cl)cc1)N/N=C/c1ccc(Cl)cc1 (configuration not stated),100
3,O=C(O)COC(Cn1nnc(-c2ccccc2)n1)c1ccc(Cl)cc1 (configuration not stated),≥ 200

# System: Pseudomonas aeruginosa
# Experiment: Antibacterial activity against Pseudomonas aeruginosa ATCC 27853 after 24 to 48 hrs by twofold serial dilution method
# Assay type: functional
# Settings: not given
# Procedure, shortened: as §1
row,SMILES,MIC [µg/mL]
1,CC1(C)S[C@@H]2[C@H](NC(=O)[C@H](N)c3ccccc3)C(=O)N2[C@H]1C(=O)O.O.O.O [AMPICILLIN TRIHYDRATE],12.5
2,O=C(COC(Cn1nnc(-c2ccccc2)n1)c1ccc(Cl)cc1)N/N=C/c1ccc(Cl)cc1 (configuration not stated),≥ 200
3,O=C(O)COC(Cn1nnc(-c2ccccc2)n1)c1ccc(Cl)cc1 (configuration not stated),≥ 200

# System: Klebsiella pneumoniae
# Experiment: Antibacterial activity against Klebsiella pneumoniae isolate after 24 to 48 hrs by twofold serial dilution method
# Assay type: functional
# Settings: not given
# Procedure, shortened: as §1
row,SMILES,MIC [µg/mL]
1,CC1(C)S[C@@H]2[C@H](NC(=O)[C@H](N)c3ccccc3)C(=O)N2[C@H]1C(=O)O.O.O.O [AMPICILLIN TRIHYDRATE],12.5
2,O=C(COC(Cn1nnc(-c2ccccc2)n1)c1ccc(Cl)cc1)N/N=C/c1ccc(Cl)cc1 (configuration not stated),≥ 200
3,O=C(O)COC(Cn1nnc(-c2ccccc2)n1)c1ccc(Cl)cc1 (configuration not stated),≥ 200

# System: Candida tropicalis
# Experiment: Antifungal activity against Candida tropicalis isolate after 72 hrs by twofold serial dilution method
# Assay type: functional, organism-based
# Settings: not given
row,SMILES,Activity
1,O=C(COC(Cn1nnc(-c2ccccc2)n1)c1ccc(Cl)cc1)N/N=C/c1ccc(Cl)cc1 (configuration not stated),inactive
2,O=C(O)COC(Cn1nnc(-c2ccccc2)n1)c1ccc(Cl)cc1 (configuration not stated),inactive

# System: Pichia kudriavzevii
# Experiment: Antifungal activity against Candida krusei isolate after 72 hrs by twofold serial dilution method
# Assay type: functional, organism-based
# Settings: not given
row,SMILES,Activity
1,O=C(COC(Cn1nnc(-c2ccccc2)n1)c1ccc(Cl)cc1)N/N=C/c1ccc(Cl)cc1 (configuration not stated),inactive
2,O=C(O)COC(Cn1nnc(-c2ccccc2)n1)c1ccc(Cl)cc1 (configuration not stated),inactive

# System: Aspergillus niger
# Experiment: Antifungal activity against Aspergillus niger isolate after 72 hrs by twofold serial dilution method
# Assay type: functional, organism-based
# Settings: not given
row,SMILES,Activity
1,O=C(COC(Cn1nnc(-c2ccccc2)n1)c1ccc(Cl)cc1)N/N=C/c1ccc(Cl)cc1 (configuration not stated),inactive
2,O=C(O)COC(Cn1nnc(-c2ccccc2)n1)c1ccc(Cl)cc1 (configuration not stated),inactive

# System: Trichophyton rubrum
# Experiment: Antifungal activity against Trichophyton rubrum isolate after 72 hrs by twofold serial dilution method
# Assay type: functional, organism-based
# Settings: not given
row,SMILES,Activity
1,O=C(COC(Cn1nnc(-c2ccccc2)n1)c1ccc(Cl)cc1)N/N=C/c1ccc(Cl)cc1 (configuration not stated),inactive
2,O=C(O)COC(Cn1nnc(-c2ccccc2)n1)c1ccc(Cl)cc1 (configuration not stated),inactive

# System: Staphylococcus aureus
# Experiment: Antibacterial activity against Staphylococcus aureus ATCC 6538 at 1 mg/mL after 24 hrs by agar diffusion method
# Assay type: functional
# Settings: ATCC 6538, 24 h, read-out: Diameter of inhibition zone
# Procedure, shortened: (§2)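 Agar disc diffusion: 5 mm sterile paper discs soaked in 1 mg/mL test solution in DMSO were placed on agar seeded with the organism, in triplicate, with a DMSO-only control. Bacterial plates were incubated at 37 °C for 24 h and fungal plates for 7 days. Read-out was the average inhibition-zone diameter in mm. Fungi were clinical isolates.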
row,SMILES,zone of inhibition at 1000 µg/mL [mm]
1,O=C(COC(Cn1nnc(-c2ccccc2)n1)c1ccc(Cl)cc1)N/N=C/c1ccc(Cl)cc1 (configuration not stated),≥ 14
2,O=C(O)COC(Cn1nnc(-c2ccccc2)n1)c1ccc(Cl)cc1 (configuration not stated),≥ 14

# System: Bacillus subtilis
# Experiment: Antibacterial activity against Bacillus subtilis NRRL B-14819 at 1 mg/mL after 24 hrs by agar diffusion method
# Assay type: functional
# Settings: read-out: Diameter of inhibition zone
# Procedure, shortened: as §2
row,SMILES,zone of inhibition at 1000 µg/mL [mm]
1,O=C(COC(Cn1nnc(-c2ccccc2)n1)c1ccc(Cl)cc1)N/N=C/c1ccc(Cl)cc1 (configuration not stated),≥ 14
2,O=C(O)COC(Cn1nnc(-c2ccccc2)n1)c1ccc(Cl)cc1 (configuration not stated),≥ 14

# System: Micrococcus luteus
# Experiment: Antibacterial activity against Micrococcus luteus ATCC 21881 at 1 mg/mL after 24 hrs by agar diffusion method
# Assay type: functional
# Settings: ATCC 21881, 24 h, read-out: Diameter of inhibition zone
# Procedure, shortened: as §2
row,SMILES,zone of inhibition at 1000 µg/mL [mm]
1,O=C(COC(Cn1nnc(-c2ccccc2)n1)c1ccc(Cl)cc1)N/N=C/c1ccc(Cl)cc1 (configuration not stated),≥ 14
2,O=C(O)COC(Cn1nnc(-c2ccccc2)n1)c1ccc(Cl)cc1 (configuration not stated),≥ 14

# System: Escherichia coli
# Experiment: Antibacterial activity against Escherichia coli ATCC 25922 at 1 mg/mL after 24 hrs by agar diffusion method
# Assay type: functional
# Settings: ATCC 25922, 24 h, read-out: Diameter of inhibition zone
# Procedure, shortened: as §2
row,SMILES,zone of inhibition at 1000 µg/mL [mm]
1,O=C(COC(Cn1nnc(-c2ccccc2)n1)c1ccc(Cl)cc1)N/N=C/c1ccc(Cl)cc1 (configuration not stated),≥ 14
2,O=C(O)COC(Cn1nnc(-c2ccccc2)n1)c1ccc(Cl)cc1 (configuration not stated),≥ 14

# System: Pseudomonas aeruginosa
# Experiment: Antibacterial activity against Pseudomonas aeruginosa ATCC 27853 at 1 mg/mL after 24 hrs by agar diffusion method
# Assay type: functional
# Settings: ATCC 27853, 24 h, read-out: Diameter of inhibition zone
# Procedure, shortened: as §2
row,SMILES,zone of inhibition at 1000 µg/mL [mm]
1,O=C(COC(Cn1nnc(-c2ccccc2)n1)c1ccc(Cl)cc1)N/N=C/c1ccc(Cl)cc1 (configuration not stated),≥ 14
2,O=C(O)COC(Cn1nnc(-c2ccccc2)n1)c1ccc(Cl)cc1 (configuration not stated),≥ 14

# System: Klebsiella pneumoniae
# Experiment: Antibacterial activity against Klebsiella pneumoniae isolate at 1 mg/mL after 24 hrs by agar diffusion method
# Assay type: functional
# Settings: read-out: Diameter of inhibition zone
# Procedure, shortened: as §2
row,SMILES,zone of inhibition at 1000 µg/mL [mm]
1,O=C(COC(Cn1nnc(-c2ccccc2)n1)c1ccc(Cl)cc1)N/N=C/c1ccc(Cl)cc1 (configuration not stated),≥ 14
2,O=C(O)COC(Cn1nnc(-c2ccccc2)n1)c1ccc(Cl)cc1 (configuration not stated),≥ 14

# System: Candida albicans
# Experiment: Antifungal activity against Candida albicans isolate at 1 mg/mL after 7 days by twofold serial dilution method
# Assay type: functional
# Settings: 168 h, read-out: Diameter of inhibition zone
row,SMILES,zone of inhibition at 1000 µg/mL [mm]
1,O=C(COC(Cn1nnc(-c2ccccc2)n1)c1ccc(Cl)cc1)N/N=C/c1ccc(Cl)cc1 (configuration not stated),≥ 14
2,O=C(O)COC(Cn1nnc(-c2ccccc2)n1)c1ccc(Cl)cc1 (configuration not stated),≥ 14

# System: Aspergillus fumigatus
# Experiment: Antifungal activity against Aspergillus fumigatus isolate at 1 mg/mL after 7 days by agar diffusion method
# Assay type: functional
# Settings: 168 h, read-out: Diameter of inhibition zone
# Procedure, shortened: as §2
row,SMILES,zone of inhibition at 1000 µg/mL [mm]
1,O=C(COC(Cn1nnc(-c2ccccc2)n1)c1ccc(Cl)cc1)N/N=C/c1ccc(Cl)cc1 (configuration not stated),≥ 14
2,O=C(O)COC(Cn1nnc(-c2ccccc2)n1)c1ccc(Cl)cc1 (configuration not stated),≥ 14
